MEKK2mut PB1 HTS = signal of MEK5 binding to mutant human MEKK2 PB1 domain; bead flow cytometry, Alexa488-MEK5 binding to MEKK2 mutant; percent response, % at 10 µM; hit rate 0.35% among 290,000; AID 1530; in the data active = percent response above about 24%, passing the limit was not always enough
MEKK3 PB1 HTS = modulators (inhibitors or enhancers) of MEK5 binding to human MEKK3 PB1 domain. bead-based flow cytometry, Alexa488-MEK5 binding to MEKK3; actives lie on both sides; 0 = blocked by unlabeled MEK5, 100 = vehicle. hit rate 1.4% among 290,000. binding response (% of control), % at 10 µM;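 active = binding response more than 3 SD above or below the average of its plate-row segment, actives on both sides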;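 note: Alexa488 bead fluorescence after subtracting the streptavidin-only scavenger bead signal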
Target sequence (Q99759 whole entry, looked up, the tested form may be a part): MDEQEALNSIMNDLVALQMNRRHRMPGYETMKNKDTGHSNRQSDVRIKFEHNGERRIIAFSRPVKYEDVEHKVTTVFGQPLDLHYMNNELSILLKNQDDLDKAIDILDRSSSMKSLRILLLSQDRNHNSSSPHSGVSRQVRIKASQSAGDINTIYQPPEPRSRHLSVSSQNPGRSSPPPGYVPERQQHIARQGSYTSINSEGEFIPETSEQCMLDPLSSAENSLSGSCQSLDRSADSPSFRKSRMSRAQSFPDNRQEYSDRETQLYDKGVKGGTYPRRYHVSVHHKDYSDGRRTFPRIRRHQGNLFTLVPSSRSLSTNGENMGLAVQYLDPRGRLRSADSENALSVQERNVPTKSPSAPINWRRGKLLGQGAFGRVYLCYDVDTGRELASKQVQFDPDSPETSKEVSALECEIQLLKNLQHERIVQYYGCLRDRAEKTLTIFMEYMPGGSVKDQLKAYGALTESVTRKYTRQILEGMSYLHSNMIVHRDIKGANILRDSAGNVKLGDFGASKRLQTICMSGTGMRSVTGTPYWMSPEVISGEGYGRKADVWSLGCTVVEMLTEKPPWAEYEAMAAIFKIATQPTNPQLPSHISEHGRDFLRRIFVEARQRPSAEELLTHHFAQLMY
ATG4B inh = inhibitors of human ATG4B cysteine protease; inhibition, % at 8.33 µM; AID 504462; hit rate 0.51% among 340,000; ATG4B cleavage of LC3-PLA2, NBD-HPC fluorescence, 1 h; Q9Y4P1; in the data active = inhibition above about 40%
MEKK2 WT-MEK5 = raises or lowers MEK5 binding to wildtype human MEKK2 PB1 domain. Q9Y2U5. bead flow cytometry, Alexa488-MEK5 binding to MEKK2 WT; actives lie on both sides. binding response (% of control), % at 10 µM. hit rate 1.1% among 290,000. AID 1531; in the data active = binding response below about 67% or above about 130%
Dynein cargo inh = dynein cargo transport inhibition; 3617.4 mouse cells, GR-EGFP nuclear translocation imaging; test concentration mostly 20 µM; stimulated with dexamethasone, 1 µM; active compounds read low; z-score, hits read low; hit rate 0.47% among 220,000;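 active = plate z-score of nuclear minus cytoplasmic receptor signal below a set negative limit, without overly bright fluorescence or cell loss, cut at about -3.5 in these data, passing the limit was not always enough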;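 note: z-score of nuclear minus cytoplasmic ring GR-EGFP intensity difference per well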
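Buffer or medium – tet-free medium with charcoal-stripped serum · Signal – automated 10x imaging of fixed Hoechst-stained cells · Also added – dexamethasone agonist, 1.0 µM final, for 30 min · Incubation – induction 48 h, compound 1 h, agonist 30 min · Read-out – GR-EGFP nuclear translocation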
B2AR ag = activates human beta-2 adrenergic receptor causing internalization; P07550; Am2.2-beta2AR cells, FAP receptor internalization, flow cytometry; response, % (no concentration beside the values); hit rate 0.43% among 340,000;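 active = response above a set limit, near 3 SD of response in nonfluorescent compounds, cut at about 42% in these data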
MEKK2wt confirm = raises or lowers MEK5 binding to wildtype human MEKK2, retest. bead flow cytometry, Alexa488-MEK5 binding to MEKK2 WT; actives lie on both sides. AID 1892. hit rate 2.4% among 5,900. shares compounds with MEKK3 PB1 HTS. binding response (% of control), % at 10 µM; in the data active = binding response below about 16% or above about 210%; inactive = in between
MEKK2mut confirm = signal of MEK5 binding to mutant human MEKK2, retest; shares compounds with MEKK3 PB1 HTS; bead flow cytometry, Alexa488-MEK5 binding to MEKK2 mutant; percent response, % at 10 µM; hit rate 2% among 5,900; in the data active = percent response mostly above about 71%, no sharp cut-off; inactive = mostly below about 38%;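 note: higher means compound restores mutant binding toward wildtype level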
MEKK3-MEK5 inh = confirmation of inhibitors of MEK5 binding to human MEKK3. shares compounds with MEKK3 PB1 HTS. bead flow cytometry, Alexa488-MEK5 binding to MEKK3; active compounds read low. binding response (% of control), % at 10 µM. hit rate 1.8% among 5,900. AID 1894;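 active = binding response below 72% of control, or above a set upper limit, though filed actives all read lower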;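 note: 100% = DMSO only wells and 0% = binding blocked by excess unlabeled MEK5; lower values mean stronger disruption of MEK5 binding to MEKK3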
* = called active by the depositor; [ ] = another dose, or the depositor's remark. A selection: hits, their analogues and other compounds. The true share with any hit is near 2.9%.

Screening CN(CC(=O)NCc1cccs1)S(=O)(=O)c1cccc2nsnc12 returned MEKK2mut PB1 HTS -21.0, MEKK3 PB1 HTS 2.0*[inhibitor], ATG4B inh -5.9, MEKK2 WT-MEK5 3.0*[inhibitor], Dynein cargo inh -1.22, B2AR ag -4.8, MEKK2wt confirm 107.0, MEKK2mut confirm 7.0 and MEKK3-MEK5 inh 103.0.
Screening CCOC(=O)c1ccc[n+](C(C)C(=O)c2ccc(-c3ccccc3)cc2)c1 (stereo not drawn) returned MEKK2mut PB1 HTS 5.0, MEKK3 PB1 HTS 108.0, ATG4B inh 3.4, MEKK2 WT-MEK5 111.0, Dynein cargo inh -0.497 and B2AR ag -1.5.
Screening COCCCN1C(=O)C(=O)/C(=C(/O)c2ccc(OC)cc2)C12C(=O)N(C)c1ccccc12 (stereo not drawn) returned MEKK2mut PB1 HTS 2.0, MEKK3 PB1 HTS 1.0*[inhibitor], ATG4B inh 0.7, MEKK2 WT-MEK5 -3.0*[inhibitor], Dynein cargo inh -1.26, B2AR ag 8.0, MEKK2wt confirm 104.0, MEKK2mut confirm 4.0 and MEKK3-MEK5 inh 101.0.
S=C(NCCCN1CCOCC1)N1CCN(c2nc(-c3ccccc3)cs2)CC1 was read as MEKK2mut PB1 HTS 2.0, MEKK3 PB1 HTS 100.0, ATG4B inh -12.6, MEKK2 WT-MEK5 117.0, Dynein cargo inh 0.567 and B2AR ag 6.6.
`CC(C)(C)NC(=O)C(OC(=O)c1cccs1)c1ccc(F)cc1` (stereo not drawn) gave MEKK2mut PB1 HTS -1.0, MEKK3 PB1 HTS 105.0, ATG4B inh -1.0, MEKK2 WT-MEK5 106.0, Dynein cargo inh -0.0691 and B2AR ag -0.5.
`COc1cccc(C(=O)NC(C)CCc2ccccc2)c1` (stereo not drawn) gave MEKK2mut PB1 HTS 2.0, MEKK3 PB1 HTS 106.0, ATG4B inh 6.3, MEKK2 WT-MEK5 106.0 and B2AR ag 5.0.
For Cc1ccc(NC(=O)[C@H](C)NC(=O)C2CCN(C(=O)[C@@H](N)CC(C)C)CC2)cc1 the results were MEKK2mut PB1 HTS 2.0, MEKK3 PB1 HTS 102.0, ATG4B inh 3.1, MEKK2 WT-MEK5 106.0 and B2AR ag 3.5.
`NC(=S)NNC(=O)C12CC3CC(CC(C3)C1)C2` gave MEKK2mut PB1 HTS -6.0, MEKK3 PB1 HTS 92.0, ATG4B inh -0.7, MEKK2 WT-MEK5 90.0, Dynein cargo inh 0.782 and B2AR ag 4.5.
For Cc1ccc(NC(=O)Cn2ncc(Cl)c(Cl)c2=O)cc1S(=O)(=O)N1CCCCC1 the results were ATG4B inh -4.8 and B2AR ag 26.3.
Screening COc1cc(OC)cc(C(=O)NNC(=O)c2ccccn2)c1 returned MEKK2mut PB1 HTS 0.0, MEKK3 PB1 HTS 135.0*, ATG4B inh 2.5, MEKK2 WT-MEK5 106.0, Dynein cargo inh -0.661, B2AR ag 4.9, MEKK2wt confirm 113.0, MEKK2mut confirm 5.0 and MEKK3-MEK5 inh 105.0.
COc1ccc(-c2noc(CN(C(=O)C(C)(C)C)C(C)C)n2)cc1 was read as MEKK2mut PB1 HTS 25.0*, MEKK3 PB1 HTS 118.0, ATG4B inh 5.0, MEKK2 WT-MEK5 114.0, Dynein cargo inh 0.747, B2AR ag -0.4, MEKK2wt confirm 98.0, MEKK2mut confirm -3.0 and MEKK3-MEK5 inh 100.0.
For O=C(Nc1cccc(Cl)c1N1CCCC1)c1ccc([N+](=O)[O-])o1 the results were MEKK2mut PB1 HTS 3.0, MEKK3 PB1 HTS 106.0, ATG4B inh 2.8, MEKK2 WT-MEK5 106.0, Dynein cargo inh 1.08 and B2AR ag -1.9.
Screening COC(=O)C1=C(C)N(Cc2ccccc2)C(=NCCc2c[nH]c3ccccc23)N[C@H]1c1cccc(F)c1 returned ATG4B inh -9.6 and B2AR ag 17.8.
`NS(=O)(=O)c1ccc(NC(=O)COC(=O)C2CC(=O)N(Cc3ccccc3)C2)cc1` (stereo not drawn) gave MEKK2mut PB1 HTS 2.0, MEKK3 PB1 HTS 100.0, ATG4B inh -0.3, MEKK2 WT-MEK5 101.0, Dynein cargo inh 1.45 and B2AR ag 1.7.
Screening CC12CC(c3ccccc3O1)C(C(=O)NCc1ccccc1)C(=O)N2 (stereo not drawn) returned MEKK2mut PB1 HTS -6.0, MEKK3 PB1 HTS 81.0*[inhibitor], ATG4B inh 4.0, MEKK2 WT-MEK5 87.0, Dynein cargo inh -0.664, B2AR ag -2.5, MEKK2wt confirm 82.0, MEKK2mut confirm -10.0 and MEKK3-MEK5 inh 87.0.
Screening Cc1ccc(S(=O)(=O)Nc2ccccc2N=Cc2c(F)c(F)c(F)c(F)c2F)cc1 returned ATG4B inh 12.8 and B2AR ag 5.6.
`O=C(CSc1ccc(-c2ccco2)nn1)c1ccc(F)cc1` gave MEKK2mut PB1 HTS 1.0, MEKK3 PB1 HTS 128.0*, ATG4B inh 0.1, MEKK2 WT-MEK5 105.0, Dynein cargo inh -0.296, B2AR ag -13.2, MEKK2wt confirm 108.0, MEKK2mut confirm 4.0 and MEKK3-MEK5 inh 100.0.
Screening COc1ccc(CN2CC(C(=O)NCCCN3CCCCCC3)CC2=O)cc1 (stereo not drawn) returned MEKK2mut PB1 HTS 19.0, MEKK3 PB1 HTS 103.0, ATG4B inh -2.8, MEKK2 WT-MEK5 137.0*, Dynein cargo inh -1.03, B2AR ag 5.3, MEKK2wt confirm 119.0, MEKK2mut confirm 37.0 and MEKK3-MEK5 inh 104.0.
For CCOc1ccccc1N(CC(=O)NC1CCCCC1)S(C)(=O)=O the results were MEKK2mut PB1 HTS -5.0, MEKK3 PB1 HTS 74.0*[inhibitor], ATG4B inh -7.9, MEKK2 WT-MEK5 78.0, Dynein cargo inh -1.15, B2AR ag 14.6, MEKK2wt confirm 99.0, MEKK2mut confirm -2.0 and MEKK3-MEK5 inh 95.0.
`CN(C)/C=C1\C(=O)ON=C1c1ccccc1` gave MEKK2mut PB1 HTS -9.0, MEKK3 PB1 HTS 107.0, ATG4B inh 0.2, MEKK2 WT-MEK5 96.0, Dynein cargo inh -0.192 and B2AR ag 9.5.
Screening CCc1nnc(NS(=O)(=O)c2ccc(NC(=O)CCC(=O)O)cc2)s1 returned MEKK2mut PB1 HTS 1.0, MEKK3 PB1 HTS 96.0, ATG4B inh -1.9, MEKK2 WT-MEK5 100.0 and B2AR ag -2.7.
For Nc1nc(-c2cccc(NS(=O)(=O)c3ccccc3)c2)cs1 the results were MEKK2mut PB1 HTS -12.0, MEKK3 PB1 HTS 82.0*[inhibitor], ATG4B inh -8.5, MEKK2 WT-MEK5 85.0, Dynein cargo inh -0.0322, B2AR ag 8.7, MEKK2wt confirm 96.0, MEKK2mut confirm -7.0 and MEKK3-MEK5 inh 99.0.
For COc1ccc(/C=C/C(=O)c2ccc([N+](=O)[O-])o2)cc1OC the results were ATG4B inh 0.7.
N#CCCN(Cc1ccncc1)C(=S)NC1CC2C=CC1C2 (stereo not drawn) was read as MEKK2mut PB1 HTS -53.0, MEKK3 PB1 HTS 47.0*[inhibitor], ATG4B inh 6.1, MEKK2 WT-MEK5 55.0, Dynein cargo inh -0.112, B2AR ag 0.2, MEKK2wt confirm 103.0, MEKK2mut confirm 3.0 and MEKK3-MEK5 inh 102.0.

Bioassay records from PubChem BioAssay.
